This is an account of results in ChEMBL document CHEMBL1124029, “Novel DNA groove binding alkylators: design, synthesis, and biological evaluation” (1988).

Assay [1] has as its system rhinovirus A9. The assay can be described thus: Minimum inhibitory concentration required to reduce virus induced cytopathogenicity by 50% against rhino-9 virus in WI-38 cell cultures. Type of assay: functional. The following applies: Rhinovirus A.
Assay [2] concerns FM3A. The assay can be described thus: Inhibition of proliferation of Murine mammary carcinoma (FM3A) cells was measured. The following applies: Mus musculus, read-out: ID50 (the source's name). Type of assay: functional.
Assay [3] in a line: Minimum inhibitory concentration required to reduce virus induced cytopathogenicity by 50% against para influenza virus in WI-38 cell cultures. Type of assay: functional.
Assay [4] has as its system L1210. Briefly: Inhibition of proliferation of Murine Leukemia (L1210) cells was measured. The following applies: Mus musculus, read-out: ID50 (the source's name). Type of assay: functional.
Assay [5] concerns Mammalian orthoreovirus 1. Briefly: Minimum inhibitory concentration required to reduce virus induced cytopathogenicity by 50% against Reo-1 virus in WI-38 cell cultures. Type of assay: functional.
Assay [6] concerns P388. The assay can be described thus: Percent inhibition of proliferation of Murine Leukemia (P388) cells was measured. On the set-up: concentration or dose not given beside the values. It is filed as functional, Mus musculus. The gist of the method:
(§1)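 Mouse leukemia L1210 cells were grown in McCoy's 5A medium and P388D1 cells in Fischer's medium, each with 10% fetal calf serum. Compounds were dissolved in water, or sonicated and given as a suspension if poorly soluble. Cells were seeded at 1×10^5 per well and grown 72 h at 37 °C in 5% CO2. Viability was read by MTT formazan optical density at 570 nm (reference 630 nm).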

Assay [7] concerns Human alphaherpesvirus 1. The assay can be described thus: Minimum inhibitory concentration required to reduce virus induced cytopathogenicity by 50% against herpes simplex-1 virus in rabbit primary kidney cell cultures. It is filed as functional.
Assay [8] concerns Sindbis virus. Briefly: Minimum inhibitory concentration required to reduce virus induced cytopathogenicity by 50% against sindbis virus in Vero B cell cultures. It is filed as functional.
Assay [9] deals with Human rhinovirus 1A. The assay can be described thus: Minimum inhibitory concentration required to reduce virus induced cytopathogenicity by 50% against rhino-1A virus in WI-38 cell cultures. Type of assay: functional.
Assay [10] concerns Vesicular stomatitis virus. Briefly: Minimum inhibitory concentration required to reduce virus induced cytopathogenicity by 50% against Vesicular stomatitis virus in HeLa cell cultures. Type of assay: functional.
Assay [11] has as its system Coxsackievirus B4. Briefly: Minimum inhibitory concentration required to reduce virus induced cytopathogenicity by 50% against Coxsackie type B4 virus in Vero B cell cultures. It is filed as functional. The following applies: Enterovirus B.
The test system of assay [12] is Raji. The assay can be described thus: Inhibition of proliferation of Human B Lymphoblast (Raji) cells was measured. Type of assay: functional. The following applies: read-out: ID50 (the source's name).
Assay [13] is described as follows: (§2) Minimum cytotoxic concentration required to cause a microscopically detectable alteration of normal cell morphology. Type of assay: functional.
For assay [14], the system named is Human alphaherpesvirus 2. Briefly: Minimum inhibitory concentration required to reduce virus induced cytopathogenicity by 50% against herpes simplex-2 virus in rabbit primary kidney cell cultures. Type of assay: functional.
Assay [15] has as its system L1210. The assay can be described thus: Percent inhibition of proliferation of Murine Leukemia (L1210) cells was measured. Type of assay: functional, Mus musculus. On the set-up: concentration or dose not given beside the values. The gist of the method: as §1
The test system of assay [16] is Coxsackievirus B4. Briefly: Minimum inhibitory concentration required to reduce virus induced cytopathogenicity by 50% against Coxsackie type B4 virus in HeLa cell cultures. Type of assay: functional. The following applies: Enterovirus B.
A short description of assay [17]: as §2. It is filed as functional. This is another data set of the same source.
Assay [18] deals with MOLT-4F. The assay can be described thus: Inhibition of proliferation of Human T Lymphoblast (Molt/4F) cells was measured. It is filed as functional. The following applies: read-out: ID50 (the source's name).
Assay [19] has as its system Poliovirus 1. The assay can be described thus: Minimum inhibitory concentration required to reduce virus induced cytopathogenicity by 50% against polio type 1 virus in HeLa cell cultures. Type of assay: functional. The following applies: Enterovirus C.
Assay [20] deals with Semliki Forest virus. The assay can be described thus: Minimum inhibitory concentration required to reduce virus induced forest virus in Vero B cell cultures. It is filed as functional.
Assay [21] deals with Hepatoma cell line. The assay can be described thus: Inhibition of proliferation of Human hepatoma cells was measured. Type of assay: functional. The following applies: read-out: ID50 (the source's name).
Assay [22] deals with NAMALVA. Briefly: Inhibition of proliferation of Human B Lymphoblast (Namalva) cells was measured. Type of assay: functional. The following applies: read-out: ID50 (the source's name).

A value given as a limit tells only on which side of the number the result lay.

With `Cl.Cn1cc(NC(=O)c2cc(NC(=O)C(Cl)(Cl)Cl)cn2C)cc1C(=O)NCCC(=N)N`, the MIC in assay [1] is more than 40 µg/mL; in assay [3], more than 100 µg/mL; in assay [5] it was more than 40 µg/mL; in [7] it was more than 100 µg/mL; in [8], more than 100 µg/mL; in assay [9] it was more than 40 µg/mL. The MIC in assay [10] was more than 40 µg/mL; in [11], more than 100 µg/mL; in assay [14], more than 100 µg/mL; in [16], more than 40 µg/mL; in assay [19], more than 40 µg/mL; in assay [20], more than 100 µg/mL. Also, the IC50 in [2] is more than 100 µg/mL; in assay [4], 30.5 µg/mL; in assay [12] it was 68.7 µg/mL; in assay [18], 84.3 µg/mL. In addition, the values for the Inhibition in [6] and in [15] were 55% and 28%, respectively. For the same compound, the MCC in [13] is more than 100 µg/mL; in assay [17], more than 200 µg/mL.
`CC[N+](CC)(CC)CC.Cn1cc(NC(=O)c2cc(NC(=O)C(Cl)Cl)cn2C)cc1C(=O)NCCC(=N)N.O=S(=O)([O-])O`: the MIC in [1] was 40 µg/mL; in assay [3], more than 100 µg/mL; in assay [5] it was more than 200 µg/mL; in [7], 70 µg/mL; in assay [8] it was more than 100 µg/mL; in [9] it was 40 µg/mL. Further, the MIC in assay [10] was more than 200 µg/mL; in [11], more than 40 µg/mL; in [14], 70 µg/mL; in assay [16], more than 100 µg/mL; in assay [19], more than 100 µg/mL; in assay [20], more than 100 µg/mL. Also, the IC50 was more than 100 µg/mL in assay [2], more than 100 µg/mL in assay [4], 24.1 µg/mL in [12] and 27.2 µg/mL in [18]. For the same compound, the Inhibition is listed as 28% in assay [6] and 13% in assay [15]. The MCC in assay [13] was 200 µg/mL; in [17], more than 200 µg/mL.
Consider `Cl.Cn1cc(NC(=O)c2cc(NC(=O)CCCCl)cn2C)cc1C(=O)NCCC(=N)N`, for which the IC50 in [2] is 74.1 µg/mL; in [4], more than 100 µg/mL; in assay [12], more than 100 µg/mL; in assay [18], more than 100 µg/mL. In addition, the Inhibition in [6] and in [15] was 0% each time. For the same compound, the results for the MIC in [7], in assay [10] and in assay [14] were 300 µg/mL, more than 400 µg/mL and 150 µg/mL, respectively. The MCC in assay [13] and in assay [17] was more than 200 µg/mL throughout.
As to `Cl.Cl.Cn1cc(NC(=O)c2cc(NC(=O)c3cc(NC=O)cn3C)cn2C)cc1C(=O)NCCC(=N)N`, the IC50 in assay [21] is 54.7 µg/mL; in [22] it was 22.5 µg/mL; in assay [2], 30.6 µg/mL; in assay [4] it was 27.1 µg/mL; in [12], 23.7 µg/mL; in [18], 28.4 µg/mL. Further, the MIC is more than 200 µg/mL in assay [3]; more than 200 µg/mL in assay [5]; 70 µg/mL in [7]; more than 200 µg/mL in assay [8]; more than 100 µg/mL in assay [10]; more than 200 µg/mL in assay [11]. Besides, the figures for the MIC in assay [14] and in assay [20] were 70 µg/mL and more than 200 µg/mL, respectively. Moreover, the MCC in assay [13] and in assay [17] was more than 200 µg/mL throughout.
Turning to `Cl.Cn1cc(NC(=O)c2cc(NC(=O)C3CC3)cn2C)cc1C(=O)NCCC(=N)N`, the MIC was 20 µg/mL in assay [1]; more than 100 µg/mL in [3]; more than 100 µg/mL in [5]; 20 µg/mL in assay [7]; more than 100 µg/mL in [8]; more than 40 µg/mL in [9]. Besides, the MIC in assay [10] was more than 100 µg/mL; in assay [11], more than 100 µg/mL; in [14] it was 40 µg/mL; in assay [20], more than 100 µg/mL. Moreover, the IC50 in assay [2] is more than 100 µg/mL; in assay [4] it was more than 100 µg/mL; in assay [12], 26.7 µg/mL; in assay [18] it was 7.8 µg/mL. Further, the Inhibition in assay [6] worked out at 8%; in [15], 3%. Further, the MCC in [13] was 100 µg/mL; in assay [17] it was more than 200 µg/mL.
`Cl.Cn1cc(NC(=O)c2cc(NC(=O)CCl)cn2C)cc1C(=O)NCCC(=N)N`: the IC50 came to 3.63 µg/mL in assay [21]; 5.3 µg/mL in [22]; 13.3 µg/mL in [2]; 8.7 µg/mL in assay [4]; 3.09 µg/mL in assay [12]; 28.7 µg/mL in [18]. In addition, the MIC is more than 100 µg/mL in assay [3]; more than 100 µg/mL in [5]; 70 µg/mL in assay [7]; more than 100 µg/mL in [8]; more than 200 µg/mL in [10]; more than 100 µg/mL in [11]. The MIC in assay [14] was 70 µg/mL; in assay [16] it was more than 100 µg/mL; in assay [19] it was more than 100 µg/mL; in assay [20], more than 100 µg/mL. Moreover, the Inhibition is recorded as 38% in assay [6] and 29% in assay [15]. The MCC in assay [13] was not below 100 µg/mL.
Take `Cl.Cn1cc(NC(=O)c2cc(NC(=O)CF)cn2C)cc1C(=O)NCCC(=N)N`: the MIC in [1] was more than 200 µg/mL; in assay [3], more than 40 µg/mL; in assay [5], more than 100 µg/mL; in assay [7] it was 150 µg/mL; in assay [8], more than 200 µg/mL; in [9], more than 200 µg/mL. The MIC was 100 µg/mL in [10], more than 200 µg/mL in assay [11], 100 µg/mL in assay [14] and more than 200 µg/mL in assay [20]. The IC50 in assay [22] is 32.3 µg/mL; in [2], not below 100 µg/mL; in assay [4] it was 40.3 µg/mL; in [12] it was 33.1 µg/mL; in assay [18], 32.3 µg/mL. Moreover, the Inhibition in assay [6] and in [15] was 0% each time. Also, the MCC in assay [13] was more than 200 µg/mL; in assay [17], more than 100 µg/mL.
As to `Cl.Cl.Cn1cc(NC(=O)c2cc(NC(=O)CNC(=N)N)cn2C)cc1C(=O)NCCC(=N)N` [CONGOCIDINE], the figures for the IC50 in assay [21] and in [18] were 44.7 µg/mL and more than 100 µg/mL, respectively. Also, the MIC in [3] was more than 100 µg/mL; in [5], more than 200 µg/mL; in [7], more than 10 µg/mL; in assay [8], more than 200 µg/mL; in assay [10] it was more than 10 µg/mL; in assay [11], more than 200 µg/mL. Further, the values for the MIC in [14] and in [20] were more than 10 µg/mL and more than 200 µg/mL, respectively. The compound further registered an MCC in assay [13] of more than 400 µg/mL.
